Source: ChEMBL document CHEMBL1777669, “Synthesis of substituted triazolyl curcumin mimics that inhibit RANKL-induced osteoclastogenesis” (Bioorg Med Chem Lett, 2011)

Test system: RAW264.7
Experiment: Antiresorptive activity in mouse RAW264.7 cells assessed as inhibition of RANKL-induced osteoclastogenesis after 4 days by TRAP assay
Type: functional, cell-based
Settings: not given
Outline: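 RAW264.7 cells, maintained in DMEM with 10% FBS and penicillin/streptomycin at 37 °C under 5% CO₂, were seeded at 1 × 10³ cells/well in α-MEM. On day 4, cells were fixed in 10% formalin (10 min) and 95% ethanol (1 min), then dried. TRAP activity was measured with 5 mM p-nitrophenylphosphate in 50 mM citrate buffer (pH 4.6, 10 mM tartrate) for 30 min, stopped with 0.1 N NaOH, and read at 410 nm.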

| Compound | inhibition |
| --- | --- |
| COc1cc(/C=C/C(=O)c2cccc(-n3cc(-c4ccccc4C(F)(F)F)nn3)c2)ccc1O | Dose-dependent effect |
| COc1ccc(/C=C/C(=O)c2cccc(-n3cc(-c4ccc(C)cc4)nn3)c2)cc1O | Dose-dependent effect |
| COc1ccc(/C=C/C(=O)c2cccc(N=[N+]=[N-])c2)cc1O | Dose-dependent effect |
| COc1ccc(/C=C/C(=O)c2cccc(-n3cc(-c4ccccc4)nn3)c2)cc1O | Dose-dependent effect |

Same assay, conditions: RAW264.7, 96 h

| Compound | IC50 [µM] |
| --- | --- |
| COc1cc(/C=C/C(=O)c2cccc(-n3cc(C(C)(C)O)nn3)c2)ccc1O | 19.8 |
| COc1cc(/C=C/C(=O)c2cccc(-n3cc(-c4cccc(Cl)c4)nn3)c2)ccc1O | 14.3 |
| COc1cc(/C=C/C(=O)c2cccc(-n3cc(-c4ccc(C)cc4)nn3)c2)ccc1O | 15.4 |
| COc1cc(/C=C/C(=O)c2cccc(-n3cc(-c4cc(F)cc(F)c4)nn3)c2)ccc1O | 22.8 |
| COc1ccc(/C=C/C(=O)c2cccc(-n3cc(-c4ccc(Br)cc4)nn3)c2)cc1O | 6.57 |
| COc1ccc(-c2cn(-c3cccc(C(=O)/C=C/c4ccc(O)c(OC)c4)c3)nn2)cc1 | 7.9 |
| C=C(C)c1cn(-c2cccc(C(=O)/C=C/c3ccc(OC)c(O)c3)c2)nn1 | 7.76 |
| COc1ccc(/C=C/C(=O)c2cccc(-n3cc(C(C)(C)O)nn3)c2)cc1O | 17.1 |
| COc1cc(/C=C/C(=O)c2cccc(-n3cc(-c4ccc(F)cc4)nn3)c2)ccc1O | 6.45 |
| COc1cc(/C=C/C(=O)c2cccc(N=[N+]=[N-])c2)ccc1O | 7.11 |
| COc1ccc(/C=C/C(=O)c2cccc(-n3cc(-c4cc(F)cc(F)c4)nn3)c2)cc1O | 7.14 |
| COc1cc(/C=C/C(=O)c2cccc(-n3cc(-c4ccccc4C(F)(F)F)nn3)c2)ccc1O | 5.07 |
| COc1ccc(/C=C/C(=O)c2cccc(-n3cc(-c4ccc(F)cc4)nn3)c2)cc1O | 2.5 |
| COc1cc(/C=C/C(=O)c2cccc(-n3cc(-c4ccc(Br)cc4)nn3)c2)ccc1O | 19.1 |
| COc1ccc(/C=C/C(=O)c2cccc(-n3cc(-c4cccc(Cl)c4)nn3)c2)cc1O | 6.61 |
| COc1ccc(/C=C/C(=O)c2cccc(-n3cc(-c4ccccc4C(F)(F)F)nn3)c2)cc1O | 9.12 |
| CCCCCc1ccc(-c2cn(-c3cccc(C(=O)/C=C/c4ccc(OC)c(O)c4)c3)nn2)cc1 | > 30 |
| COc1ccc(-c2cn(-c3cccc(C(=O)/C=C/c4ccc(OC)c(O)c4)c3)nn2)cc1 | 6.29 |
| COc1cc(/C=C/C(=O)c2cccc(-n3cc(-c4ccccc4)nn3)c2)ccc1O | 16.8 |
| COc1ccc(/C=C/C(=O)c2cccc(-n3cc(-c4ccc(C)cc4)nn3)c2)cc1O | 1.7 |
| COc1ccc(/C=C/C(=O)c2cccc(N=[N+]=[N-])c2)cc1O | 1.96 |
| COc1ccc(/C=C/C(=O)c2cccc(-n3cc(-c4ccccc4)nn3)c2)cc1O | 1.51 |
| C=C(C)c1cn(-c2cccc(C(=O)/C=C/c3ccc(O)c(OC)c3)c2)nn1 | 9.79 |
| CCCCCc1ccc(-c2cn(-c3cccc(C(=O)/C=C/c4ccc(O)c(OC)c4)c3)nn2)cc1 | 5.78 |
